How the values were obtained:
Coagulation factor XI = Coagulation factor XI (Homo sapiens, UniProt P03951); assay: Inhibition of human coagulation factor 11a using pyroGlu-Pro-Arg-pNA as substrate after 10 to 120 mins at 37 degC by spectrophotometric method
In short: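 Purified human proteases, 37 °C; reaction started by adding enzyme to substrate (up to 4× Km) ± inhibitor; compound from DMSO, 1% DMSO final except where noted. […] Buffers: FXIa, chymotrypsin, tPA, plasmin, urokinase in 50 mM HEPES pH 7.4, 145 mM NaCl, 5 mM KCl, 0.1% PEG 8000; FXa, thrombin, trypsin, plasma kallikrein, aPC in 100 mM Na phosphate pH 7.4, 200 mM NaCl, 0.5% PEG 8000; FIXa in 50 mM Tris pH 7.4, 100 mM NaCl, 5 mM CaCl2, 0.5% PEG 8000, 2% DMSO.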

[1] = Half life in human liver microsomes; format: ADME, microsome
Plasma = assay: Anticoagulant activity in human plasma assessed as concentration required to produce 50% increase in activated partial thromboplastin time; format: functional
In short: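 Citrated (one-tenth volume 0.11 M) plasma from healthy volunteers, spun 2,000 g 10 min, kept on ice; 10 mM DMSO stock diluted in plasma, up to 7 concentrations; aPTT on automated coagulometer, duplicates as mean ratio to baseline; EC1.5x (50% prolongation) by linear interpolation, as total plasma concentration.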

Sequence of Coagulation factor XI (P03951 19-387 limits assumed): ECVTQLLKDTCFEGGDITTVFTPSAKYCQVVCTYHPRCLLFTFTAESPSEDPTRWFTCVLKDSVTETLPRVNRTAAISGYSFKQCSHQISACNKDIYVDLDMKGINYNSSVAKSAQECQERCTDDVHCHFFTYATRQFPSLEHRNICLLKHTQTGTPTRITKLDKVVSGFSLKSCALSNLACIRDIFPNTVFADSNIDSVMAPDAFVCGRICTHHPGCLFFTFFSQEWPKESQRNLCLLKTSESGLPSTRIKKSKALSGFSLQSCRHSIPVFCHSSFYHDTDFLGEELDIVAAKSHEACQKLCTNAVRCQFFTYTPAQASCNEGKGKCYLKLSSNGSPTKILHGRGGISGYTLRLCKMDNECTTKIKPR
Sequence of Coagulation factor XI (P03951 388-625 limits assumed): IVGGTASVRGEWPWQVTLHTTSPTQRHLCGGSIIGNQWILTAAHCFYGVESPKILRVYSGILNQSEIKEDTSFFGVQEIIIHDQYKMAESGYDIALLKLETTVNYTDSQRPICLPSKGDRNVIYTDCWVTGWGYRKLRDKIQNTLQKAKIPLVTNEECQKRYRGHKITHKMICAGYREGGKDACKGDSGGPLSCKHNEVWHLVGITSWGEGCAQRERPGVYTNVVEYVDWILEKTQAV

COC(=O)Nc1ccc2c(c1)NCCC/C=C/C[C@H](NC(=O)/C=C/c1cc(Cl)ccc1-n1cnnn1)c1nc-2c[nH]1
Ki (Coagulation factor XI): 514 nM | half-life [1]: 17 min

COC(=O)Nc1ccc2c(c1)NC(=O)CC/C=C/C[C@H](NC(=O)/C=C/c1cc(Cl)ccc1-n1cnnn1)c1nc-2c(Cl)[nH]1
Ki (Coagulation factor XI): 0.03 nM | EC1.5 (Plasma): 0.28 µM | half-life [1]: 58 min

COC(=O)Nc1ccc2c(c1)NC(=O)CCCCC[C@H](NC(=O)/C=C/c1cc(Cl)ccc1-n1cnnn1)c1nc-2c(Cl)[nH]1
Ki (Coagulation factor XI): 0.47 nM | EC1.5 (Plasma): 0.92 µM | half-life [1]: 86 min

COC(=O)Nc1ccc2c(c1)CCCCCC[C@H](NC(=O)/C=C/c1cc(Cl)ccc1-n1cnnn1)c1nc-2c(Cl)[nH]1
Ki (Coagulation factor XI): 42 nM | EC1.5 (Plasma): 27 µM

COC(=O)Nc1ccc2c(c1)CCCCCCC[C@H](NC(=O)/C=C/c1cc(Cl)ccc1-n1cnnn1)c1nc-2c(Cl)[nH]1
Ki (Coagulation factor XI): 68 nM | EC1.5 (Plasma): 34 µM

C=CC[C@H](NC(=O)/C=C/c1cc(Cl)ccc1-n1cnnn1)c1nc(-c2ccc(NC(=O)OC)cc2NC(=O)CC)c[nH]1
Ki (Coagulation factor XI): 27 nM | EC1.5 (Plasma): 21 µM | half-life [1]: 12 min

COC(=O)Nc1ccc2c(c1)NC(=O)OCCCC[C@H](NC(=O)/C=C/c1cc(Cl)ccc1-n1cnnn1)c1nc-2c[nH]1
Ki (Coagulation factor XI): 3.8 nM | EC1.5 (Plasma): 0.86 µM | half-life [1]: 62 min

COC(=O)Nc1ccc2c(c1)CCCCCCC[C@H](NC(=O)/C=C/c1cc(Cl)ccc1-n1cnnn1)c1nc-2c[nH]1
Ki (Coagulation factor XI): 600 nM

COC(=O)Nc1ccc2c(c1)NC(=O)OC/C=C/C[C@H](NC(=O)/C=C/c1cc(Cl)ccc1-n1cnnn1)c1nc-2c[nH]1
Ki (Coagulation factor XI): 0.88 nM | EC1.5 (Plasma): 0.45 µM | half-life [1]: 69 min

COC(=O)Nc1ccc2c(c1)NC(=O)C/C=C/C[C@H](NC(=O)/C=C/c1cc(Cl)ccc1-n1cnnn1)c1nc-2c[nH]1
Ki (Coagulation factor XI): 264 nM | EC1.5 (Plasma): >40 µM

COC(=O)Nc1ccc2c(c1)OCCC/C=C/C[C@H](NC(=O)/C=C/c1cc(Cl)ccc1-n1cnnn1)c1nc-2c[nH]1
Ki (Coagulation factor XI): 3920 nM

COC(=O)Nc1ccc2c(c1)NC(=O)CC/C=C\C[C@H](NC(=O)/C=C/c1cc(Cl)ccc1-n1cnnn1)c1nc-2c[nH]1
EC1.5 (Plasma): 12 µM

COC(=O)Nc1ccc2c(c1)OCCCCCC[C@H](NC(=O)/C=C/c1cc(Cl)ccc1-n1cnnn1)c1nc-2c(Cl)[nH]1
Ki (Coagulation factor XI): 76 nM | EC1.5 (Plasma): >40 µM

COC(=O)Nc1ccc2c(c1)CCCC/C=C/C[C@H](NC(=O)/C=C/c1cc(Cl)ccc1-n1cnnn1)c1nc-2c[nH]1
Ki (Coagulation factor XI): 184 nM | EC1.5 (Plasma): >40 µM
